ChEMBL document CHEMBL1140003, “Bivalent ligand approach on 4-[2-(3-methoxyphenyl)ethyl]-1-(2-methoxyphenyl)piperazine: synthesis and binding affinities for 5-HT(7) and 5-HT(1A) receptors” (Bioorg Med Chem, 2007)

Key:
[1] = target: 5-hydroxytryptamine receptor 7 (Rattus norvegicus, UniProt P32305); experiment: Displacement of [3H]LSD from rat recombinant 5HT7 receptor expressed in HEK293 cells; format: cell-based
Procedure, shortened: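 Membranes (30 µg) incubated 60 min at 37 °C with 2.5 nM [3H]LSD and 6–9 test concentrations in 50 mM Tris, 10 mM MgCl2, 0.5 mM EDTA, pH 7.4. Stopped by GF/A filtration (0.5% PEI pre-soak), cold-buffer washes; nonspecific binding defined by 10 µM 5-CT. Ki by nonlinear curve fit and Cheng–Prusoff; mean ± SEM of three experiments in triplicate.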

[2] = target: 5-hydroxytryptamine receptor 1A (Homo sapiens) (UniProt P08908); experiment: Displacement of [3H]-8-OH-DPAT from human recombinant 5HT1A receptor expressed in HEK293 cells
Chain of 5-hydroxytryptamine receptor 1A (Homo sapiens) (P08908 whole entry, looked up): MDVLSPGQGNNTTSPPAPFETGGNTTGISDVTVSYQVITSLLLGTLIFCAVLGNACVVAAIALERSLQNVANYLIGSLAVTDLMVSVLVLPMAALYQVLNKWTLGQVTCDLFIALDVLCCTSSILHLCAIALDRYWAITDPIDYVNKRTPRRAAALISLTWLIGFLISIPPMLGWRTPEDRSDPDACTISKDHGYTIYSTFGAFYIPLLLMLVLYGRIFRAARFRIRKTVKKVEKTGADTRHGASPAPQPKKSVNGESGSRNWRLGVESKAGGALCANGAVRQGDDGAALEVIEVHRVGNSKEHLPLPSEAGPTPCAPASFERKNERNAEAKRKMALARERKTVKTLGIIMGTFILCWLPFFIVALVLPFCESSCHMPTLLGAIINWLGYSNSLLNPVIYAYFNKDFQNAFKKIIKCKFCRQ

Chain of 5-hydroxytryptamine receptor 7 (P32305 whole entry): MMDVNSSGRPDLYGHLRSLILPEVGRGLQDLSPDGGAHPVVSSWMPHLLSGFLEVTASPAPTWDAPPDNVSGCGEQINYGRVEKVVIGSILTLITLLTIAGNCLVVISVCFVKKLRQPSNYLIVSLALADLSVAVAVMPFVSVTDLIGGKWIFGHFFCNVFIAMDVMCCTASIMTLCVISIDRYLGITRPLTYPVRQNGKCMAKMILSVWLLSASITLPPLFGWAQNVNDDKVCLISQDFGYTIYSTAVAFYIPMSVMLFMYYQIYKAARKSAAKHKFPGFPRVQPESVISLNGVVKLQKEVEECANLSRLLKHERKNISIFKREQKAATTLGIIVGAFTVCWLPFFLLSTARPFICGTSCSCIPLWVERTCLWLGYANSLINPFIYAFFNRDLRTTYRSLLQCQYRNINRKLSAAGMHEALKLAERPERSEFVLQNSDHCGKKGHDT

| Compound | Ki [1] [nM] | Ki [2] [nM] |
| --- | --- | --- |
| COc1ccccc1N1CCN(CCc2cccc(OCCOCCOc3cccc(CCN4CCN(c5ccccc5OC)CC4)c3)c2)CC1 | 37 | 0.62 |
| COc1ccccc1N1CCN(CCc2cccc(OCCCCCCCCCCCCOc3cccc(CCN4CCN(c5ccccc5OC)CC4)c3)c2)CC1 | – | 253 |
| COc1ccccc1N1CCN(CCc2cccc(OCCOc3cccc(CCN4CCN(c5ccccc5OC)CC4)c3)c2)CC1 | 41.1 | 2.2 |
| COc1ccccc1N1CCN(CCc2cccc(OCCCCCOc3cccc(CCN4CCN(c5ccccc5OC)CC4)c3)c2)CC1 | 120 | 1.74 |
| COc1ccccc1N1CCN(CCc2cccc(OCCCOc3cccc(CCN4CCN(c5ccccc5OC)CC4)c3)c2)CC1 | 25 | 5.6 |
| COc1ccccc1N1CCN(CCc2cccc(OCCCCCCOc3cccc(CCN4CCN(c5ccccc5OC)CC4)c3)c2)CC1 | 42.6 | 1.6 |
| COc1ccccc1N1CCN(CCc2cccc(OCCCCCCCCCCOc3cccc(CCN4CCN(c5ccccc5OC)CC4)c3)c2)CC1 | 258 | 28.3 |
| COc1ccccc1N1CCN(CCc2cccc(OC(=O)COCC(=O)Oc3cccc(CCN4CCN(c5ccccc5OC)CC4)c3)c2)CC1 | 43 | 2.74 |
| COc1ccccc1N1CCN(CCc2cccc(OCCCCCCCCOc3cccc(CCN4CCN(c5ccccc5OC)CC4)c3)c2)CC1 | 573 | 4.8 |
| COc1ccccc1N1CCN(CCc2cccc(OCCCCOc3cccc(CCN4CCN(c5ccccc5OC)CC4)c3)c2)CC1 | 28.5 | 0.9 |
